The source made the active and inactive calls. No cut-off for these calls is given here.
Columns and labels:
ARPE-19 [1] = test: Cytotoxicity against human ARPE19 cells assessed as reduction in cell viability up to 100 uM after 72 hrs by CellTiter-blue assay; format: cell-based; conditions: arpe-19, 72 h
In short: (§1)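 Inherent toxicity tested on ARPE-19 cells. Compounds at concentrations up to 100 μM for 72 h. Viability read by CellTiter Blue assay.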

ARPE-19 [2] = test: Cytoprotective activity against H2O2-induced toxicity in human ARPE19 cells pretreated for 5 hrs followed by H2O2 addition after 19 hrs by CellTiter-blue assay; format: functional, cell-based
In short: (§2)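 ARPE-19 human retinal pigment epithelial cells pre-incubated 5 h with a range of compound concentrations, then given H2O2 at 200 μM. Viability read 19 h after peroxide addition by CellTiter Blue. Expressed as percent of untreated control (100%).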

[3] = Drug level treated with BSIH assessed as metabolite formation at 500 uM after 24 hrs in presence of H2O2 by 1H-NMR spectroscopic analysis
[4] = Drug metabolism in phosphate buffered saline at pH 7.4 assessed as formation of isoniazid by measuring elution time at 100 uM after 24 hrs in presence of H2O2 by LC-MS analysis; format: physicochemical; conditions: buffer, pH 7.4, 24 h
[5] = Stability of the compound in Britton-Robinson buffer at pH 4 assessed as parent compound remaining at 100 uM by UV-vis spectrometric analysis; format: physicochemical; conditions: read-out: Stability
[6] = Drug metabolism in phosphate buffered saline at pH 7.4 assessed as formation of salicylaldehyde by measuring retention time at 100 uM after 24 hrs in presence of H2O2 by LC-MS analysis; format: physicochemical; conditions: buffer, pH 7.4, 24 h
[7] = Stability of the compound in aqueous solvent assessed as parent compound remaining at 100 uM after 24 hrs in presence of H2O2 by 1H-NMR spectrometric method; format: physicochemical; conditions: aqueous solvent with H2O2; read-out: Stability
[8] = Drug metabolism in DMSO-d6 assessed as formation of pinacol boronic ester form of BSIH at 10 mM by 1H-NMR spectroscopic analysis; format: physicochemical; conditions: 10000 µM
[9] = Stability of the compound in D2O/5% DMSO-d6 assessed as parent compound remaining at 500 uM after 1 hr by 1H-NMR spectroscopic analysis; format: physicochemical; conditions: read-out: Stability
[10] = Stability of the compound in minimal essential medium assessed as compound hydrolysis at 100 uM at pH 7.4 within 20 mins by UV-Vis spectrophotometric analysis
[11] = Drug metabolism in phosphate buffered saline at pH 7.4 assessed as formation of SIH by measuring elution time at 100 uM after 24 hrs in presence of H2O2 by LC-MS analysis; format: physicochemical; conditions: buffer, pH 7.4, 24 h
[12] = Stability of the compound in phosphate buffered saline at pH 7.4 assessed as compound hydrolysis at 100 uM within 20 mins by UV-Vis spectrophotometric analysis; format: physicochemical; conditions: buffer, pH 7.4, 20 min
[13] = Stability of the compound in Britton-Robinson buffer at pH 8 assessed as parent compound remaining at 100 uM by UV-vis spectrometric analysis; format: physicochemical; conditions: read-out: Stability
[14] = Drug metabolism in phosphate buffered saline at pH 7.4 assessed as equilibrium hydrolysis constant measured at 1 min interval for 20 mins by UV-vis spectrophotometric method; format: physicochemical; conditions: buffer, pH 7.4, 20 min
[15] = Stability of the compound in Britton-Robinson buffer at pH 12 assessed as parent compound remaining at 100 uM by UV-vis spectrometric analysis; format: physicochemical; conditions: read-out: Stability
[16] = Stability of the compound in Britton-Robinson buffer at pH 2 assessed as parent compound remaining at 100 uM by UV-vis spectrometric analysis; format: physicochemical; conditions: read-out: Stability
[17] = Drug metabolism in D2O/5% DMSO-d6 assessed as formation of aldehyde proton of salicylaldehyde at 500 uM after 1 hr by 1H-NMR spectroscopic analysis; format: physicochemical
[18] = Stability of the compound in Britton-Robinson buffer at pH 6 assessed as parent compound remaining at 100 uM by UV-vis spectrometric analysis; format: physicochemical; conditions: read-out: Stability
[19] = Stability of the compound in Britton-Robinson buffer at pH 10 assessed as parent compound remaining at 100 uM by UV-vis spectrometric analysis; format: physicochemical; conditions: read-out: Stability
[20] = Stability of the compound in minimal essential medium assessed as compound hydrolysis at 100 uM at pH 7.4 up to 24 hrs by UV-Vis spectrophotometric analysis
In short: (§3)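 Compound at 100 μM dissolved in PBS pH 7.4 or in minimal essential medium. UV-Vis spectra of freshly prepared and 24-h aged solutions kept at ambient temperature were compared.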

[21] = Drug metabolism in D2O/5% DMSO-d6 assessed as pinacol dissociation by measuring formation of boronic acid form of BASIH at 500 uM after 1 hr by 1H-NMR spectroscopic analysis; format: physicochemical
[22] = Drug metabolism in DMSO-d6 assessed as formation of hydrazone proton at 10 mM by 1H-NMR spectroscopic analysis; format: physicochemical; conditions: 10000 µM
[23] = Stability of the compound in phosphate buffered saline at pH 7.4 assessed as compound hydrolysis at 100 uM up to 24 hrs by UV-Vis spectrophotometric analysis; format: physicochemical; conditions: buffer, pH 7.4, 24 h; in short: as §3
[24] = Drug metabolism in D2O/5% DMSO-d6 assessed as formation of hydrazone proton at 500 uM after 1 hr by 1H-NMR spectroscopic analysis; format: physicochemical
ARPE-19 [25] = test: Cytoprotective activity against H2O2-induced toxicity in human ARPE19 cells up to 100 uM pretreated for 5 hrs followed by H2O2 addition after 19 hrs by CellTiter-blue assay; format: functional, cell-based; in short: as §2
[26] = Drug metabolism in RPMI media assessed as equilibrium hydrolysis constant at 100 uM; format: physicochemical
[27] = Drug level treated with BSIH in DMSO assessed as metabolite formation at 100 uM at pH 7.4 after overnight incubation in presence of H2O2 by UV-vis spectrometric analysis
[28] = Stability of the compound in minimal essential medium assessed as compound hydrolysis at 100 uM within 24 hrs by UV-Vis spectrophotometric analysis
ARPE-19 [29] = test: Cytotoxicity against human ARPE19 cells assessed as reduction in cell viability at 100 uM after 72 hrs by CellTiter-blue assay relative to control; format: cell-based; conditions: arpe-19, 72 h; in short: as §1
[30] = Stability of the compound in phosphate buffered saline at pH 7.4 assessed as compound hydrolysis at 100 uM after 24 hrs by UV-Vis spectrophotometric analysis; format: physicochemical; conditions: buffer, pH 7.4, 24 h; in short: as §3
[31] = Stability of the compound in minimal essential medium assessed as compound hydrolysis at 100 uM at pH 7.4 after 24 hrs by UV-Vis spectrophotometric analysis; in short: as §3
[32] = Stability of the compound in aqueous solvent at 500 uM after 24 hrs in presence of H2O2 by 1H-NMR spectroscopic analysis; format: physicochemical; conditions: buffer
[33] = Half-life in RPMI media at 100 uM; format: physicochemical
[34] = Stability of the compound in phosphate buffered saline assessed as parent compound remaining at 100 uM at pH 7.4 after 20 mins by UV-vis spectrophotometric analysis; format: physicochemical; conditions: read-out: Stability
[35] = Stability of the compound in phosphate buffered saline assessed as parent compound remaining at 500 uM at pH 7.4 after 20 mins by UV-vis spectrophotometric analysis; format: physicochemical; conditions: read-out: Stability

O=Cc1ccccc1O [SALICYLADEHYDE]
Activity (ARPE-19 [1]): Non-Toxic | Activity (ARPE-19 [2]): Dose-dependent effect | Drug metabolism [3]: Metabolite detected

CC1(C)OB(c2ccccc2/C=N/NC(=O)c2ccncc2)OC1(C)C
Time [4]: 2 min | remaining at 100 µM [5]: 26% | Retention_time [6]: 12 min | remaining at 24 h, 100 µM [7]: 25% | Drug metabolism [8]: 1.34 ppm | remaining at 1 h, 500 µM [9]: 80% | Stability [10]: Unstable | Time [11]: 13 min | Stability [12]: Unstable | remaining at 100 µM [13]: 65% | K [14]: 1.5 ×10⁻⁵ M | remaining at 100 µM [15]: 50% | remaining at 100 µM [16]: 9% | Activity (ARPE-19 [1]): Non-Toxic | Activity (ARPE-19 [2]): Dose-dependent effect | Drug metabolism [17]: 9.9 ppm | remaining at 100 µM [18]: 36% | remaining at 100 µM [19]: 67% | Stability [20]: Stable | Drug metabolism [21]: 1.03 ppm | Drug metabolism [22]: 8.79 ppm | Stability [23]: Stable | Drug metabolism [24]: Metabolite_Notdetected

NNC(=O)c1ccncc1 [ISONIAZID]
Activity (ARPE-19 [25]): inactive | Activity (ARPE-19 [1]): Non-Toxic | Drug metabolism [3]: Metabolite detected

O=C(N/N=C/c1ccccc1O)c1ccncc1 [SALINAZID]
K [26]: 5 ×10⁻⁴ M | Drug metabolism [27]: Metabolite detected | Stability [28]: Unstable | Activity (ARPE-19 [29]): 30% | Stability [30]: Stable | Stability [31]: Unstable | Stability [32]: Stable | half-life at 100 µM [33]: 2.7 h | Activity (ARPE-19 [2]): Dose-dependent effect

O=Cc1ccccc1B(O)O
Activity (ARPE-19 [1]): Non-Toxic | Activity (ARPE-19 [2]): Dose-dependent effect

O=C(N/N=C/c1ccccc1B(O)O)c1ccncc1
remaining at 20 min, 100 µM [34]: 68% | Stability [12]: Unstable | remaining at 20 min, 500 µM [35]: 84% | Stability [23]: Stable
